# Source: publication PMC3228362 (Biochemistry, 2011)
# Where “and” joins values, the source holds several entries; their conditions need not be identical. Identical values can stand only once. Like-named read-outs stand apart in the source and are kept apart here. Marks after values point to notes of the source that are not given here.
# What was measured:
# [1] = biological target: T1, RB69 Y567A exo^- DNA polymerase (Escherichia phage RB69, UniProt Q38087, D222A/D327A/Y567A); format: biochemical, bacteriophage RB69
# Method in brief: (§1)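 Single-turnover rapid chemical quench at 22 °C in 66 mM Tris-HCl pH 7.5. Final concentrations were 100 nM 5′-32P-labeled DNA, 1 μM polymerase, 10 mM MgCl2 and varying dNTP. Reactions were quenched with 0.5 M EDTA. Products were resolved on 20% acrylamide/8 M urea gels and quantified by phosphorimaging. Data were fit to a single exponential.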
# [2] = tested on: T4 exo^- DNA polymerase; test: Nucleotide incorporation opposite template 2AP; format: biochemical, bacteriophage T4; conditions: for kpol / Kdincorp: long A+T-rich DNA 1, from data of ref 13
# [3] = tested on: T4 exo^- DNA polymerase; conditions: opposite template 2AP, long A+T-rich DNA 1, cited from earlier work
# [4] = biological target: T2, RB69 exo^- DNA polymerase (D222A/D327A, wild type) (Escherichia phage RB69, UniProt Q38087, D222A/D327A); format: biochemical, bacteriophage RB69; conditions: opposite template 2AP; for Kd: read-out: Kdincorp, app
# Method in brief: as §1
# [5] = biological target: T2, RB69 exo^- DNA polymerase (D222A/D327A, wild type); test: Nucleotide binding opposite template 2AP; parameters: species or system bacteriophage RB69; conditions: for Kd: read-out: Kdbind, opposite template 2AP
# Method in brief: (§2)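 Chain-terminated (dideoxy) 2AP-labeled primer-template DNA at 200 nM with a 2 to 2.5-fold excess of polymerase, in 25 mM HEPES pH 7.6, 50 mM NaCl, 1 mM DTT and 10 mM MgCl2. Nucleotide was added incrementally. Excitation was at 315 nm and emission was scanned from 330 to 450 nm with 2 nm band-pass, at 20 °C. Kd was taken from the fluorescence quench curves.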
# [6] = tested on: T4 exo^- DNA polymerase; test: Nucleotide binding opposite template 2AP; parameters: species or system bacteriophage T4; conditions: for Kd: opposite template 2AP
# [7] = tested on: T4 exo^- DNA polymerase; conditions: cited from earlier work
# [8] = biological target: T1, RB69 Y567A exo^- DNA polymerase; test: Nucleotide binding opposite template 2AP; parameters: species or system bacteriophage RB69; conditions: for Kd: opposite template 2AP
# Method in brief: as §2
# [9] = tested on: DNA polymerase α; conditions: cited from earlier work
# [10] = A+T- and G+C-rich DNAs (Table 1)
# [11] = opposite template 2AP, long A+T-rich DNA 1
# [12] = opposite template 2AP, long G+C-rich DNA 2
# [13] = opposite template 2AP, short A+T-rich DNA 3
# [14] = opposite template 2AP, short G+C-rich DNA 4
# [15] = read-out: Kdincorp, app, opposite template 2AP, long A+T-rich DNA 1
# [16] = read-out: Kdincorp, app, opposite template 2AP, short A+T-rich DNA 3
# [17] = read-out: Kdincorp, app, opposite template 2AP, short G+C-rich DNA 4
# [18] = read-out: Kdbind, long A+T-rich DNA 1
# [19] = read-out: Kdbind, long G+C-rich DNA 2
# [20] = read-out: Kd (Table 3), DNA 1, conditions as Table 1
# T2 sequence (Q38087 whole entry D222A/D327A): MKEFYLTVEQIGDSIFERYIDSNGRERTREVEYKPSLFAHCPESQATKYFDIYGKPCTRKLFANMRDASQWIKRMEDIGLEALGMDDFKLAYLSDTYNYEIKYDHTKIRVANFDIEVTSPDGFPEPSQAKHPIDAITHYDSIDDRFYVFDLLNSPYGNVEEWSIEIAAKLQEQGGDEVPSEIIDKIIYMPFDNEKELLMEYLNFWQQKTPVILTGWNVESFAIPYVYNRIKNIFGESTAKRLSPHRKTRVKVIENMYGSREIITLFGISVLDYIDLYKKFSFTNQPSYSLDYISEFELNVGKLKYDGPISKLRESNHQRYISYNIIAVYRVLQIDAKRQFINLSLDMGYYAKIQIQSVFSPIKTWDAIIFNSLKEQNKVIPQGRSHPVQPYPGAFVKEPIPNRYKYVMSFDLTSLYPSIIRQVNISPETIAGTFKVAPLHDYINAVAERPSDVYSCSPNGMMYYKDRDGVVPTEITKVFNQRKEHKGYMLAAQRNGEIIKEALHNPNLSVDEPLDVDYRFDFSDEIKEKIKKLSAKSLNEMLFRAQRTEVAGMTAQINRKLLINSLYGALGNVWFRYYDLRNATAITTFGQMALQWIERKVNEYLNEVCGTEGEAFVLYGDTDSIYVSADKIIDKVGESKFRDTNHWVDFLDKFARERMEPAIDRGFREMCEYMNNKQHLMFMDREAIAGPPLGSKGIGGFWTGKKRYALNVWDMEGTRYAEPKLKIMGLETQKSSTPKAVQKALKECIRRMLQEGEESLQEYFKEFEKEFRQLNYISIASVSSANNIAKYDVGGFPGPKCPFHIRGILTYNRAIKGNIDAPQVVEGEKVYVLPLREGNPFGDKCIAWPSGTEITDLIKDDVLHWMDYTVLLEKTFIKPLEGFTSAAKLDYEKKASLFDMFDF
# T1 sequence (Q38087 whole entry D222A/D327A/Y567A): as the sequence (Q38087 whole entry D222A/D327A) above, with Y567A counted along it
structure (smiles),measurement,setting,value
Nc1ccn([C@H]2C[C@H](O)[C@@H](COP(=O)(O)O)O2)c(=O)n1 [dCMP],kpol,[1]; [10],~ 6 s^−1
same,"kpol, fold lower than for incorporation of dTMP",[1]; [10],> 30 fold
same,kpol/Kd incorporation ratio (efficiency of misincorporation),[1]; longer and shorter A+T-rich DNA substrates,30000 to 40000 M⁻¹ s⁻¹
same,kpol/Kd incorporation ratio (efficiency of misincorporation),[1]; longer and shorter G+C-rich DNA substrates,3000 to 7000 M⁻¹ s⁻¹
same,kpol (overall nucleotide incorporation rate),[1]; [11],6.4 ± 0.6 s⁻¹
same,kpol / Kdincorp,[1]; [11],40000 M⁻¹ s⁻¹
same,kpol (overall nucleotide incorporation rate),[1]; [12],~6 s⁻¹
same,kpol / Kdincorp,[1]; [12],~3000 M⁻¹ s⁻¹
same,kpol (overall nucleotide incorporation rate),[1]; [13],9.3 ± 0.7 s⁻¹
same,kpol / Kdincorp,[1]; [13],30000 M⁻¹ s⁻¹
same,kpol / Kdincorp,[1]; [14],7000 M⁻¹ s⁻¹
same,Kd,"[1]; read-out: Kd,app for incorporation, shorter A+T- and G+C-rich DNAs (Table 2)",300 to 360 µM
same,Kd,[1]; [15],~170 µM and 170 µM
same,Kd,[1]; [16],298 ± 65 µM
same,Kd,[1]; [17],361 ± 52 µM
same,kpol / Kdincorp,[2],<0.0008 µM⁻¹ s⁻¹
same,kpol (overall nucleotide incorporation rate),[3],2.3 ± 0.1 s^−1 ^a
same,kpol (overall nucleotide incorporation rate),[4]; short A+T-rich DNA 3,slow ^c
same,kpol / Kdincorp,[4]; short A+T-rich DNA 3,<1000 to 3000 M⁻¹ s⁻¹
same,kpol (overall nucleotide incorporation rate),[4]; short G+C-rich DNA 4,slow ^c
same,kpol / Kdincorp,[4]; short G+C-rich DNA 4,<1000 to 3000 M⁻¹ s⁻¹
Nc1ccn([C@H]2C[C@H](O)[C@@H](COP(=O)(O)OP(=O)(O)OP(=O)(O)O)O2)c(=O)n1 [dCTP],"discrimination against binding compared to dTTP, factor",[5]; 30 μM compared to 3 mM,≥ 100
same,"discrimination against binding compared to dTTP, factor",[6]; 30 μM compared to 3 mM,≥ 100
same,inhibition of dTTP binding,[7],not an inhibitor of dTTP binding
same,Kd,[7]; read-out: Kd for binding opposite template 2AP,≥ 3000 µM
same,"Kd for binding, fold higher than Kd for dTTP binding",[8]; A+T-rich DNA substrate (DNA 1),< 3 fold
same,"Kd for binding, fold higher than Kd for dTTP binding",[8]; G+C-rich DNA (DNA 2),> 20 fold
same,Kd,[8]; [18],24.8 ± 2.1 µM
same,Kd,[8]; [19],~317 µM and 317 µM
same,Kd,"[8]; read-out: Kdbind, short A+T-rich DNA 3",~53 µM and 53 µM
same,Kd,"[8]; read-out: Kdbind, short G+C-rich DNA 4",~373 µM and 373 µM
"Cc1cc(C2CC(O)C(COP(=O)(O)OP(=O)(O)OP(=O)(O)O)O2)c(F)cc1F (centres unmarked) [dFTP, difluorotoluene deoxynucleoside triphosphate]",quench of 2AP fluorescence,"[7]; at concentrations <150 μM, T4 DNA pol binary complexes",does not quench 2AP fluorescence
same,Ki,"[7]; read-out: Ki (competitive inhibitor of dTTP-Mg^2+-induced quenching), T4 DNA pol binary complexes",~68 µM
Cc1cn([C@H]2C[C@H](O)[C@@H](COP(=O)(O)O)O2)c(=O)[nH]c1=O [dTMP],kpol,[1]; [10],~ 200 s^−1
same,preference for dTMP over dCMP incorporation,[1]; longer DNA substrates (Table 1),~ 300 fold and > 300 fold
same,dTMP/dCMP (ratio of kpol / Kdincorp),[1]; [11],375
same,kpol (overall nucleotide incorporation rate),[1]; [11],240 ± 11 s⁻¹
same,kpol / Kdincorp,[1]; [11],1.5e+07 M⁻¹ s⁻¹
same,dTMP/dCMP (ratio of kpol / Kdincorp),[1]; [12],333
same,kpol (overall nucleotide incorporation rate),[1]; [12],190 ± 11 s⁻¹
same,kpol / Kdincorp,[1]; [12],1e+06 M⁻¹ s⁻¹
same,dTMP/dCMP (ratio of kpol / Kdincorp),[1]; [13],143
same,kpol (overall nucleotide incorporation rate),[1]; [13],289 ± 9 s⁻¹
same,kpol / Kdincorp,[1]; [13],4.3e+06 M⁻¹ s⁻¹
same,dTMP/dCMP (ratio of kpol / Kdincorp),[1]; [14],129
same,kpol (overall nucleotide incorporation rate),[1]; [14],233 ± 27 s⁻¹
same,kpol / Kdincorp,[1]; [14],900000 M⁻¹ s⁻¹
same,Kd,[1]; [15],~16 µM and 16 µM
same,Kd,"[1]; read-out: Kdincorp, app, opposite template 2AP, long G+C-rich DNA 2",180 ± 75 µM
same,Kd,[1]; [16],67.3 ± 8 µM
same,Kd,[1]; [17],263 ± 78 µM
same,preference for dTMP over dCMP incorporation,[1]; shorter DNAs (Table 2),~ 100 fold and > 100 fold
same,dTMP/dCMP (ratio of kpol / Kdincorp),[2]; long A+T-rich DNA 1,>560
same,kpol / Kdincorp,[2],0.45 ^f μM^−1 s^−1
same,kpol (overall nucleotide incorporation rate),[3],165 ± 3 s^−1 ^a
same,Kd,"[3]; read-out: Kdincorp, app",367 ± 36 µM
same,dTMP/dCMP (ratio of kpol / Kdincorp),[4]; short A+T-rich DNA 3,>1000
same,kpol (overall nucleotide incorporation rate),[4]; short A+T-rich DNA 3,379 ± 28 s⁻¹
same,kpol / Kdincorp,[4]; short A+T-rich DNA 3,3.3e+06 M⁻¹ s⁻¹
same,dTMP/dCMP (ratio of kpol / Kdincorp),[4]; short G+C-rich DNA 4,>1000
same,kpol (overall nucleotide incorporation rate),[4]; short G+C-rich DNA 4,201 ± 16 s⁻¹
same,kpol / Kdincorp,[4]; short G+C-rich DNA 4,1e+06 M⁻¹ s⁻¹
same,Kd,[4]; short A+T-rich DNA 3,114 ± 26 µM
same,Kd,[4]; short G+C-rich DNA 4,200 ± 45 µM
same,incorporation opposite template 2AP favored over incorporation of dCMP,[9],20- to 25 fold
Cc1cn([C@H]2C[C@H](O)[C@@H](COP(=O)(O)OP(=O)(O)OP(=O)(O)O)O2)c(=O)[nH]c1=O [dTTP],Kd,[5]; long A+T-rich DNA 1,31.1 ± 0.9 µM
same,Kd,[5]; long G+C-rich DNA 2,30 ± 0.4 µM
same,kpol (rate of nucleotide binding),[6]; long G+C-rich DNA 2,rapid
same,Kd,[6]; [19],28.7 ± 0.6 µM
same,kpol (rate of nucleotide binding),"[7]; long A+T-rich DNA 1, rapid = within dead time of stopped flow instrument",rapid ^a
same,Kd,"[7]; read-out: Kdbind, opposite template 2AP, long A+T-rich DNA 1",~35 µM and 35 µM
same,Kd,[8]; [18],9.2 ± 0.8 µM
same,Kd,[8]; [19],15.1 ± 1.4 µM
O=c1ccn([C@H]2C[C@H](O)[C@@H](COP(=O)(O)OP(=O)(O)OP(=O)(O)O)O2)c(=O)[nH]1 [dUTP],Kd,[6]; [20],74.1 ± 2 µM
same,Kd,[8]; [20],21 ± 1 µM
O=c1ccn([C@@H]2O[C@H](COP(=O)(O)OP(=O)(O)OP(=O)(O)O)[C@@H](O)[C@H]2O)c(=O)[nH]1 [rUTP],Kd,[6]; [20],> 3000 µM
same,Kd,[8]; [20],522 ± 55 µM
